Rows were chosen to be rich in hits. Some 1.9% of all compounds tested hit in one or more screens of this group.
M5 ag – human M5 muscarinic receptor agonists, primary screen, CHO-K1 cells, Fluo-8 calcium fluorescence | Muscarinic acetylcholine receptor M5 (Homo sapiens), P08912 | CHO-K1 hM5 cells; 0% DMSO wells, 100% maximal acetylcholine response | activation, % at 3 µM | 360,000 compounds, 0.19% hits | AID 624037, 2012;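 active = activation above the run's mean over test compounds plus 3 SD, cut at about 23% in these data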;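 note: signal is peak over basal fluorescence ratio across the kinetic read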
Target sequence (P08912 whole entry, looked up): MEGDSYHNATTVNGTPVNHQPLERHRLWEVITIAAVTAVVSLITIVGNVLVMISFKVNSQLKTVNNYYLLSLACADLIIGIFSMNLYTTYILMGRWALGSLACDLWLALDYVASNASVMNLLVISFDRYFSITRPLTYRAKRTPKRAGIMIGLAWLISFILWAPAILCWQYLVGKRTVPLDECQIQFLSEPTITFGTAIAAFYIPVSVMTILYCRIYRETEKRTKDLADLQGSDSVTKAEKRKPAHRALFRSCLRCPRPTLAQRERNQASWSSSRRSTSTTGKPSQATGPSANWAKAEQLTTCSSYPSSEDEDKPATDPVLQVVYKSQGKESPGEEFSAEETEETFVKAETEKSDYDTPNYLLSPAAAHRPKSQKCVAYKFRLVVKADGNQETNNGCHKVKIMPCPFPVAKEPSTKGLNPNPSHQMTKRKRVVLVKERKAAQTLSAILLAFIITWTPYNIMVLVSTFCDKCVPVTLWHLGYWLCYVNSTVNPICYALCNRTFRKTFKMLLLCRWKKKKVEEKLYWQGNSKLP
M4 PAM – human M4 muscarinic receptor positive allosteric modulators, primary screen, CHO-K1 cells, Fluo-8 calcium fluorescence. AID 624126, 2012. 360,000 compounds, 0.4% hits. CHO-K1 hM4/Gqi5, ACh EC20; 0% = ACh EC20, 100% = maximal ACh. activation, % at 3 µM. Muscarinic acetylcholine receptor M4 (Homo sapiens), P08173;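 active = activation above its plate's cutoff, the mean activation of sample wells plus 3 SD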
CHRM4 antagonist – human M4 muscarinic receptor antagonists, primary screen, CHO cells, Fluo-8 calcium fluorescence | Muscarinic acetylcholine receptor M4 (Homo sapiens), P08173 | CHO-hM4 cells, ACh EC80 | inhibition, % at 3 µM | 360,000 compounds, 0.73% hits;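 active = inhibition above its plate's cutoff, the mean inhibition of sample wells plus 3 SD, cut at about 27% in these data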;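 note: 0% = acetylcholine EC80 with DMSO and 100% = DMSO without agonist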
M5 PAM – human M5 muscarinic receptor positive allosteric modulators, primary screen, CHO-K1 cells, Fluo-8 calcium fluorescence. Muscarinic acetylcholine receptor M5 (Homo sapiens), P08912. AID 624038, 2012. CHO-K1 hM5, ACh EC20 PAM; 0% = ACh EC20, 100% = ACh EC100. activation, % at 3 µM. 360,000 compounds, 0.3% hits;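 active = activation above the run cutoff, the mean activation of all test compounds plus 3 SD, cut at about 18% in these data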
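system = human M5 receptor in CHO-K1 cells | compound = one concentration, 3 µM final (nominal) | schedule = Post-acetylcholine fluorescence recording 140 s | signal = Fluo-8 calcium dye fluorescence, kinetic read | benchmarks = low control EC20 acetylcholine (0%), high control EC100 acetylcholine (100%) | repeats = singlicate, one well per test compound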
M5 antag – human M5 muscarinic receptor antagonists, primary screen, CHO cells, Fluo-8 calcium fluorescence; Muscarinic acetylcholine receptor M5 (Homo sapiens), P08912; CHO-hM5 cells, ACh EC80; inhibition, % at 3 µM; 360,000 compounds, 0.59% hits;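 active = inhibition above a per-plate cutoff, the mean of that plate's test compounds plus 3 SD, cut at about 27% in these data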;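 note: 0% = acetylcholine EC80 with DMSO and 100% = DMSO without agonist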
M4 ag – human M4 muscarinic receptor agonists, primary screen, CHO-K1 cells, Fluo-8 calcium fluorescence. AID 624127, 2012. CHO-K1 hM4/Gqi5; vehicle 0%, full acetylcholine response 100%. activation, % at 3 µM. Muscarinic acetylcholine receptor M4 (Homo sapiens), P08173. 360,000 compounds, 0.14% hits;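 active = activation above the run mean over all test wells plus 3 SD, cut at about 32% in these data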;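 note: peak over basal fluorescence ratio per well then scaled between controls; 0% = DMSO wells and 100% = acetylcholine at EC100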
The depositor's hits bear a star; + = active, no number.

SMILES | M5 ag | M4 PAM | CHRM4 antagonist | M5 PAM | M5 antag | M4 ag
CCOC(=O)c1cc2c(nc1N)CC(C)(CC)OC2 (stereo not drawn) | 2 | 17* | 0 | -4 | 2 | 1
Cc1sc2ncnc(N3CCC(C(=O)Nc4ccc(OC(F)F)c(Cl)c4)CC3)c2c1C | 0 | 13 | -3 | -3 | 11 | 1
CCN1CCN(Cc2cccc(Oc3ccc(Cl)cc3)c2)CC1 | -6 | -30 | 18 | -14 | 19 | 5
O=C(Nc1nccs1)C1CC=CCC1C(=O)OCC(F)(F)C(F)F (stereo not drawn) | 2 | -1 | 5 | -9 | 9 | -1
O=C(CCC1CCCN(Cc2cccc(Cl)c2)C1)NCc1ccccc1F (stereo not drawn) | -15 | -16 | -2 | -3 | 4 | 1
COC(=O)c1cccc(NC(=O)Nc2ccc(Cl)cc2)c1 | 3 | -9 | 2 | -26 | 17 | 17
CCCCOC(=O)C1CN(c2ccccc2)N=C1C(=O)OCC (stereo not drawn) | -6 | 20* | -8 | 0 | -5 | -1
CC(=O)c1ccc(NC(=S)NC(NC(=O)c2ccco2)C(Cl)(Cl)Cl)cc1 (stereo not drawn) | 27* | 3 | -12 | -11 | 4 | 12
Nc1nc(Cl)cc(N2CCC(c3cc(-c4ccc(Cl)cc4)n[nH]3)CC2)n1 | 14 | -7 | 36* | -25 | 39* | 26
Cc1ccccc1S(=O)(=O)c1c(C)cc(C)n(C(C)C)c1=O | -5 | 1 | -10 | 22* | -11 | 0
CCOc1ccc(CCNC(=O)CSc2n[nH]c(N)n2)cc1OCC | -3 | -7 | 13 | -8 | 30* | 0
COc1ccccc1NC(=O)C1=C(C)NC(=O)NC1c1ccc(C)cc1 (stereo not drawn) | -3 | -13 | 32* | -6 | 1 | 0
CN1CCN(C(CNS(=O)(=O)c2ccc(Br)cc2)c2ccc3c(c2)OCO3)CC1 (stereo not drawn) | -10 | 0 | -5 | -34 | 27* | 6
O=C1NC2(CCCCCC2)N=C1c1ccc(Br)cc1 | 4 | 17 | 35* | 3 | -9 | 0
O=C(Sc1cccc2cccnc12)c1ccccc1Br | -4 | -6 | 39* | -2 | 27 | 4
COC(=O)C1=CN(c2ccc(F)cc2)C=C(C(=O)OC)C1c1ccc(O)cc1 | 6 | 0 | -3 | 1 | 8 | 0
Cc1ccccc1C(OCCN(C(C)C)C(C)C)c1ccccc1 (stereo not drawn) | -8 | -15 | 99* | -19 | 99* | 2
COc1cc(OC)c(NC(=O)CCNS(=O)(=O)c2ccc3c(c2)CC(C)N3C(C)=O)cc1Cl (stereo not drawn) | -7 | -1 | 0 | -9 | 11 | 1
CCCCCc1ccc(OCCCC[n+]2ccc(C)cc2)c(CCCCC)c1 | -17 | -24 | 48* | -31 | 22 | 11
COc1ccccc1CCNC(=O)Cn1c(=O)oc2ccccc21 | -3 | -2 | 3 | -14 | 40* | 4
Cn1c(=O)n(Cc2ccccc2Cl)c2ccccc21 | -3 | 1 | 0 | -3 | 43* | -1
CCCN(Cc1nnc(-c2cccs2)o1)C(=O)CN1C(=O)NC2(CCCCC2)C1=O | 0 | -2 | 2 | -3 | 9 | 0
COc1cccc(S(=O)(=O)Nc2ccc3c(c2)C(=O)N(C)C[C@H](OC)[C@H](C)CN[C@@H](C)CO3)c1 | -2 | 3 | -13 | 5 | -5 | 2
Cc1ccc(S(=O)c2ccc([N+](=O)[O-])c3nonc23)cc1 (stereo not drawn) | 40* | 0 | 15 | -3 | 24 | 9
CCn1cc([N+](=O)[O-])c(C(=O)N2CCCc3ccccc32)n1 | -4 | 22* | 4 | 2 | 1 | 1
SMILES | M5 ag | M4 PAM | CHRM4 antagonist | M5 PAM | M5 antag | M4 ag
COc1ccccc1CNc1nc(Nc2cccc(-c3cnco3)c2)c2sccc2n1 | 2 | -13 | 26 | -19 | 23 | 17
COC(=O)c1sc2nc(C)c([N+](=O)[O-])c(C)c2c1N | -4 | 46* | 18 | 4 | -7 | 16
N#CC1=C(N)C(C#N)(C#N)[C@H](c2ccncc2)[C@H]2CN(C(=O)OCc3ccccc3)CC=C12 | 1 | 35* | -8 | 5 | -15 | -1
C=CCNc1nc2cc(-c3ccccc3OC)sc2c(=O)n1C | -1 | -3 | 3 | 0 | 8 | 0
O=C(Nc1cccc(C(=O)O)c1)/C(=C\c1ccc2c(c1)OCO2)NC(=O)c1ccccc1Br | 1 | 2 | -16 | -2 | 4 | 0
CCC(C)c1ccccc1NC(=O)C(C)OC(=O)CN1C(=O)NC(C)(C)C1=O (stereo not drawn) | 3 | 26* | -14 | 1 | 6 | 1
CCCCCCCC/C=C\CCCCCCCC(=O)NCCc1ccc(O)c(O)c1 | 3 | 1 | 11 | 19* | -3 | 0
Nc1nc2cc3c(cc2cc1C(=O)NCc1ccc(F)cc1)OCO3 | 11 | -7 | 11 | -19 | 27* | 15
CCn1c(NC(=O)c2ccccc2F)c(-c2cccs2)c(=O)c2ccccc21 | 7 | -34 | 29* | -9 | 1 | 0
Cc1nn(-c2cc(C(F)(F)F)ccc2Cl)c2nc(C(Cl)(Cl)Cl)[nH]c(=O)c12 | 13 | -8 | 6 | 19* | 4 | 1
Cc1ccc(S(=O)(=O)/N=C2/NC(=O)/C(=C\c3cc(Br)cc(Br)c3O)S2)cc1 | 35* | -5 | 1 | -9 | 14 | 11
COCCN(Cc1cc2ccc(C)cc2[nH]c1=O)S(=O)(=O)c1ccccc1 | 1 | -3 | 9 | -5 | 9 | 4
COCCNC(=O)C1CCCN(Cc2ccc(C)cc2)CC1 (stereo not drawn) | -3 | 1 | -3 | 2 | 0 | 1

Bioassay records (PubChem)
